High-throughput results: PubChem BioAssay, several laboratories
Hits are enriched below; roughly 1% of the tested compounds scored in any of these assays.
FXIIa inh 1536: blocks human coagulation factor XIIa protease activity. purified FXIIa, Boc-QGR-AMC fluorogenic substrate, 2 h. hit rate 0.3% among 220,000. inhibition, % at 5 µM. P00748; in the data active means inhibition above about 40%;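 further: 0% = enzyme with no compound and 100% = blank without enzyme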
Furin inh: human furin inhibition | purified furin, fluorogenic substrate cleavage | inhibition, % at 20 µM or 30 µM | hit rate 0.061% among 220,000 | AID 463115; in the data active means inhibition above about 25%
KLK5 inh: inhibitors of human kallikrein 5 | inhibition, % at 5 µM | Q9Y337 | hit rate 0.59% among 210,000 | recombinant hK5, fluorogenic AMC substrate cleavage;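 active means inhibition of 40% or more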;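 further: 0% = enzyme controls without compound and 100% = no-enzyme blanks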
thrombin 1536: inhibitors of human thrombin; P00734; alpha-thrombin, Boc-VPR-AMC fluorogenic substrate cleavage; inhibition, % at 5 µM; hit rate 0.26% among 220,000; AID 1046;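 active means inhibition at or above 40%; inactive means inhibition below 40%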;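 further: 0% = enzyme with no compound and 100% = wells without enzyme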
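System – human alpha-thrombin protein · Reagent – Boc-VPR-AMC substrate, 15 µM final · Compound – 5 µM single dose in 0.2% DMSO · Schedule – reaction at room temperature · Technique – AMC fluorescence at 355 nm excitation and 460 nm emission · Read-out basis – % inhibition relative to enzyme controls and enzyme-free blanks · Control set – no-compound enzyme wells and no-enzyme blanks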
FXIa inh: inhibitors of human coagulation factor XIa; purified FXIa, Boc-Glu-Ala-Arg-AMC fluorogenic substrate; inhibition, % at 5 µM; hit rate 0.14% among 220,000; AID 798;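 active means inhibition of at least 40%; inactive means inhibition below 40%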;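 further: fluorescence of freed AMC excited at 355 nm; 0% = enzyme without compound and 100% = no enzyme blank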
HSV replic up: HSV replication enhancement. hit rate 0.005% among 220,000. HSV replication augmentation in cells, fold increase. maximum fold increase. AID 1956; in the data active means maximum fold increase above about 1.5; inconclusive means no clear call, values can overlap the other calls; tested in PC3 cells
* = called active by the depositor; i = inactive; ? = inconclusive; . = not tested or not shown.

SMILES	FXIIa inh 1536	Furin inh	KLK5 inh	thrombin 1536	FXIa inh	HSV replic up
COc1cccc2sc(/N=C/N(C)C)nc12	46*	9	35	22	24	i
CCN(CC)S(=O)(=O)c1cccc(NC(=O)/C=C/c2cccc([N+](=O)[O-])c2)c1	4	-9	67*	95*	9	i
O=C1NCC(COCc2ccco2)O1 (centres undefined)	17	-29	32	103*	8	i
O=c1c2[nH]c3cccc(Cl)c3c2ncn1CCN1CCCCC1	43*	-27	-21	0	19	i
CCCOP(=O)(c1ccc(N(C)C)cc1)C(O)c1ccncc1 (centres undefined)	15	-28	15	66*	11	i
COc1ccc(CC(=O)NC2CCCc3ccccc32)cc1 (centres undefined)	2	-9	-6	-3	-4	i
C=CCNc1oc(-c2ccc(OCC)cc2)nc1C#N	-5	-13	-3	-8	-8	i
O=C(NCc1ccc(F)cc1)c1ccc(S(=O)(=O)Nc2cccc(C(F)(F)F)c2)cc1	10	3	49*	25	5	i
O=C(Cn1c(-c2ccccn2)nc2ccccc21)N/N=C/c1cccnc1	30	1	113*	13	48*	i
O=c1c2[nH]c3ccc(F)cc3c2nc2n1CCCS2	6	-15	-6	-9	-1	i
O=C(COC(=O)c1ccc[nH]c1=O)NCC1CCCO1 (centres undefined)	16	30*	-22	2	3	i
COc1ccc(NC(=O)CC2C(=O)N(c3ccc(F)cc3)C(=S)N2NC(=O)c2ccc(Cl)cc2)cc1 (centres undefined)	6	-9	-13	0	7	i
CSC1=N/C(=C\c2ccc(C)o2)C(=O)S1	21	-9	102*	104*	2	i
CCCC(=O)NNC(=O)c1ccoc1C	40*	-8	26	18	9	i
COc1ccc(-c2csc(N3C(=O)C4C5c6ccccc6C(c6ccccc65)C4C3=O)n2)cc1 (centres undefined)	17	2	62*	23	10	i
CC(C)OP(=O)(OC(C)C)C(NC(=O)c1ccccc1Br)C(N)=O (centres undefined)	7	-9	1	1	3	i
Cn1ncc(Cl)c1C(=O)Nc1cccc(Cl)c1	31	30*	-12	0	18	i
COc1ccc(OC)c(Cc2nnc(CCC(=O)N3CCC(N4CCCCC4)CC3)o2)c1	32	-3	44*	23	30	i
CN(Cc1ccon1)Cc1cn(C)nc1-c1cccc(Cl)c1	23	7	58*	23	31	i
Cc1ccc(NC(=O)/C(=C\c2ccc([N+](=O)[O-])cc2)NC(=O)c2ccccc2)cc1	15	-10	-5	4	6	i
C=C(C)CNC(=S)Nc1cccc(N)n1	20	0	41*	11	48*	i
Cc1ccc(CNC(=O)C2COc3ccccc3O2)cc1 (centres undefined)	10	5	2	-4	-3	i
COc1ccc(C(=O)NC(=S)N2CCCCC2)cc1	33	-4	44*	19	17	i
Cc1ccc(S(=O)(=O)N2CCN(CC(=O)N/N=C\c3ccccn3)CC2)cc1	9	-4	2	20	-4	i
Cc1csc(NC(=O)C2CCN(S(=O)(=O)c3ccc4c(c3)oc(=O)n4C)CC2)n1	13	-25	-2	-1	-3	i
SMILES	FXIIa inh 1536	Furin inh	KLK5 inh	thrombin 1536	FXIa inh	HSV replic up
CC(=O)c1ccc(N2C(=O)C3C(C2=O)C(C(=O)c2ccc(Cl)cc2)N2CCCC32)cc1 (centres undefined)	8	-22	42*	9	12	i
C/C(=N\NC(=O)Cn1cnc2ccccc21)c1cccs1	7	-18	5	-3	1	i
COc1cc(/C=N/Nc2nc(Nc3ccccc3)nc(N3CCOCC3)n2)ccc1OC(=O)c1ccco1	3	-24	-8	4	-4	i
Cc1nn(-c2ccccc2)c(N)c1C(O)(C(F)(F)F)C(F)(F)F	24	-19	42*	26	5	i
O=C(CNC(=S)N(Cc1ccccc1)Cc1ccccc1F)NCc1ccccc1	12	-10	-3	-6	-2	i
CCOc1ccc(N(CC(=O)NC(C(C)C)C(C)C)S(=O)(=O)c2ccc(OC)c(OC)c2)cc1	13	-16	5	2	3	i
Cc1ccc(S(=O)(=O)NCC(=O)OCC(=O)Nc2ncc(Cl)cc2Cl)cc1	71*	-17	4	8	6	i
